Like-named read-outs stand apart in the source and are kept apart here.

The target in data set [1] is T1, FGFR2 (Homo sapiens, UniProt P21802). Nature of the data set: Immunoblot analysis of FGFR2 degradation in KATO III cells. The format is cell-based. Put shortly:
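FGFR2-amplified KATO III cells exposed to test compound at 1 µM for 24h, across a concentration series for 6h, over a time course, or for 4h beside a negative-control analogue. For rescue, cells were pretreated 2h with BGJ398, a VHL ligand, bortezomib or MLN4924, then given test compound for 4h. Full-length FGFR2 was detected by immunoblot.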
Target sequence in this assay (P21802 430-767 limits assumed): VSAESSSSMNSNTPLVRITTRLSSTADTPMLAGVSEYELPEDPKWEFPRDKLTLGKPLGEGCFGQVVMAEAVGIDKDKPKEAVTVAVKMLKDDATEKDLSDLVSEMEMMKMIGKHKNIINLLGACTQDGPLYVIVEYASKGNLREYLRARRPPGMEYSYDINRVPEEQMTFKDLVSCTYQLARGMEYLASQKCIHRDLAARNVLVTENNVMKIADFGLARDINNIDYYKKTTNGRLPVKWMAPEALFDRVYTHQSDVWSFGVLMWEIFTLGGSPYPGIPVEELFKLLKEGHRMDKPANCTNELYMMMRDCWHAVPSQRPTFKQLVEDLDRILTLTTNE

The target in data set [2] is T1, FGFR2. Description: Z'-LYTE kinase assay. The format is biochemical.
Target sequence in this assay (P21802 22-821): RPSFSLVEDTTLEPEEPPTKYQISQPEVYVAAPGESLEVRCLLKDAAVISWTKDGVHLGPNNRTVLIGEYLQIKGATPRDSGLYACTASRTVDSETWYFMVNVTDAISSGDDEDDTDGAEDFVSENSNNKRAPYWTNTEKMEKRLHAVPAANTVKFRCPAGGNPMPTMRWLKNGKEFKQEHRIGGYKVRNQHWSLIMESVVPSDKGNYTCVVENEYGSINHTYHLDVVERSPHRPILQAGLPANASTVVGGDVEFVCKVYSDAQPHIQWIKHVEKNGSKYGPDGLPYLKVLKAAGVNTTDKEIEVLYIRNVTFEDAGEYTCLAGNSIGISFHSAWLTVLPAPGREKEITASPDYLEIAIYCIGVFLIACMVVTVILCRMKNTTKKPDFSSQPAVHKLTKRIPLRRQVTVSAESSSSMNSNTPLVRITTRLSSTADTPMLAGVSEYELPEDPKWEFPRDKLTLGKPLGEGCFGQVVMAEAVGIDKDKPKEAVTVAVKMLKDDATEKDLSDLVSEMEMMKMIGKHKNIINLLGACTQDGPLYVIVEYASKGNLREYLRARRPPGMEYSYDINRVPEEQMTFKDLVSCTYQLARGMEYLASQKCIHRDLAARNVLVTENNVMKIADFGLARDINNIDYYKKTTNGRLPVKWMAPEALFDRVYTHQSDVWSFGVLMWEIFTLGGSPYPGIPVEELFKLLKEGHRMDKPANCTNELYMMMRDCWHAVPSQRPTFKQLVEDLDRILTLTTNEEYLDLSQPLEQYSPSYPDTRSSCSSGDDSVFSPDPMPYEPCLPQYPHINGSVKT
For data set [3], the system named is phosphorylation of FRS2 or ERK. Nature of the data set: Immunoblot of downstream FGFR2 signaling. The format is cell-based. Particulars: CCLP1-FP cells, 50 nM, 4 or 8 hours. Put shortly: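 CCLP1 cells ectopically expressing the FGFR2-PHGDH fusion were exposed to test compound at 50 nM for 4 or 8 hours. Lysates were immunoblotted for the fusion protein and for signaling markers.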

Data set [4] addresses FGFR4 (Homo sapiens, UniProt P22455). Nature of the data set: Immunoblot analysis of FGFR4 in JHH7 cells. The format is cell-based. Particulars: 16h.
Data set [5] relates to all FGFR isoforms. Nature of the data set: Biochemical inhibition of FGFR isoforms. Particulars: Table S1. In a few lines: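 FGFR isoform IC50s measured by Z'-LYTE kinase assay, run as an outsourced service.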
The test system of data set [6] is CCLP1 cells. Description: CellTiter-Glo anti-proliferation, CCLP1 cells. Particulars: read-out: anti-proliferative IC50, FGFR1 overexpressing CCLP1 cells, 3d. The format is cell-based. In a few lines:
(§1)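 Cell viability read by CellTiter-Glo after test compound exposure: 3d for CCLP-FP (CCLP-1 with ectopic FGFR2-PHGDH fusion) and CCLP1 (FGFR1 overexpression), 10d for ICC13–7 (endogenous FGFR2-OPTN fusion); anti-proliferative IC50 derived; mean ± SEM, n = 3.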

Data set [7] concerns ICC13–7 cells. Description: CellTiter-Glo anti-proliferation, ICC13–7 cells. The format is cell-based. Particulars: read-out: anti-proliferative IC50, FGFR2 fusion-positive ICC13–7 cells, 10d. In a few lines:
as §1

The subject of data set [8] is CCLP-FP cells. Description: CellTiter-Glo anti-proliferation, CCLP-FP cells. The format is cell-based. Particulars: read-out: anti-proliferative IC50, engineered FGFR2 fusion CCLP-FP cells, 3d. In a few lines: as §1
Data set [9] relates to Kelly cells. Description: Quantitative mass spectrometry-based proteomics in Kelly cells. The format is cell-based. Particulars: 5h treatment, 1 µM. In a few lines: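 Kelly cells, which express both FGFR1 and FGFR2, given test compound at 1 µM for 5h. Quantitative mass spectrometry-based proteomics gave relative abundance of proteins across the proteome.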
Data set [10] deals with FGFR1 (Homo sapiens, UniProt P11362). Nature of the data set: Immunoblot analysis of FGFR1 degradation in CCLP1 cells. The format is cell-based.
Data set [11] deals with FGFR2-PHGDH (Homo sapiens, UniProt O43175+P21802). Nature of the data set: In vivo pharmacodynamics, CCLP1-FGFR2-PHGDH xenograft model. Also noted: species or system mice. Particulars: 20 or 40 mg/kg, IP QD for 6d; tumors isolated 4h after last dose. In a few lines: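 Mice bearing CCLP1-FGFR2-PHGDH xenografts began dosing once tumours reached ~200 mm3. Test compound was given at 20 or 40 mg/kg IP once daily for 6 d to assess in vivo degradation and signaling.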

The target in data set [12] is FGFR2-OPTN fusion (Homo sapiens, UniProt P21802+Q96CV9). Nature of the data set: Immunoblot analysis of FGFR2-OPTN fusion in ICC13–7 cells. The format is cell-based. Particulars: 100 nM and 1 µM, 24h. In a few lines:
(§2)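 Immunoblot for FGFR2 fusion protein after 24 h exposure to test compound. FGFR2-PHGDH fusion is ectopically expressed in CCLP-1 cells (CCLP-1-FP); FGFR2-OPTN is endogenous in ICC13–7 cells. Both fusions carry nearly the full FGFR2 coding sequence (extracellular, transmembrane and kinase domains) fused in-frame to dimerization-domain partners.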

Data set [13] deals with FGFR3 (Homo sapiens, UniProt P22607). Description: Immunoblot analysis of FGFR3 in JHH7 cells. The format is cell-based. Particulars: 16h.
The nature of data set [14]: Pharmacokinetics study in mice. The format is in vivo. Put shortly:
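Mice received a single dose of test compound by intravenous injection (1 mg/kg), intraperitoneal injection (3 mg/kg) or oral administration (10 mg/kg) for pharmacokinetic profiling.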

In data set [15] the target is FGFR2-PHGDH fusion (Homo sapiens, UniProt O43175+P21802). Nature of the data set: Immunoblot analysis of FGFR2-PHGDH fusion in CCLP-1-FP cells. The format is cell-based. Particulars: 100 nM and 1 µM, 24h. Put shortly:
as §2

[16] abbreviates: read-out: FGFR2 IC50, BGJ398-VHL based degraders.

Chain of FGFR2-PHGDH (P21802 458-767 limits assumed, one chain of several): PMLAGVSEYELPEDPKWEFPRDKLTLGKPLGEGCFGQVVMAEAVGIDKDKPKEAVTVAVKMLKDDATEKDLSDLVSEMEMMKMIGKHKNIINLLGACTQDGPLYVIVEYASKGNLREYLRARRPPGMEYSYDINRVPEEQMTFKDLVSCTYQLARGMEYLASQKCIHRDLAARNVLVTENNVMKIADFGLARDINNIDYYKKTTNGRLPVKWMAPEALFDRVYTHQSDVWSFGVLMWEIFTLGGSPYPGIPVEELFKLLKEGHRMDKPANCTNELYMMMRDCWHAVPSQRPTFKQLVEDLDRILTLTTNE
Chain of FGFR1 (P11362 22-822): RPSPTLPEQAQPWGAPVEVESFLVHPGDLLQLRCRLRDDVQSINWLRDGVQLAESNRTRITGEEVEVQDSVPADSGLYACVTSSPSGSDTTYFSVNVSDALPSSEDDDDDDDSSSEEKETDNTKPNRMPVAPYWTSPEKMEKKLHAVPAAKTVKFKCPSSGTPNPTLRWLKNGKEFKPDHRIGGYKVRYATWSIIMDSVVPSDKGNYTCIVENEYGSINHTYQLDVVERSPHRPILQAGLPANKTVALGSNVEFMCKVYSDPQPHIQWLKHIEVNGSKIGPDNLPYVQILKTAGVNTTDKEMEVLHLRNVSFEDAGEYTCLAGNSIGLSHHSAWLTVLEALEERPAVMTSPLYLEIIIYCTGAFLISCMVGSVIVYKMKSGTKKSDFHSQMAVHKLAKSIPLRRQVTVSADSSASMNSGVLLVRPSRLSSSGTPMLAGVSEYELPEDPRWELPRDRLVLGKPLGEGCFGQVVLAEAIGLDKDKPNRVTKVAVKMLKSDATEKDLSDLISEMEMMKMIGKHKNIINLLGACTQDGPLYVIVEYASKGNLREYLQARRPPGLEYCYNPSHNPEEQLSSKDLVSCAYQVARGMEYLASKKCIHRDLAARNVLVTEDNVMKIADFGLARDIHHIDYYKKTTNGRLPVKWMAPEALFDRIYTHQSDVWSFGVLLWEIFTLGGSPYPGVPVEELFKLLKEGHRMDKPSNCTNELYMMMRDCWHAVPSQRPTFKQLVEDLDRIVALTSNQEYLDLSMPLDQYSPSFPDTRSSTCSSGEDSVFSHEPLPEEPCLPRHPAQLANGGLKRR
Chain of FGFR4 (P22455 22-802): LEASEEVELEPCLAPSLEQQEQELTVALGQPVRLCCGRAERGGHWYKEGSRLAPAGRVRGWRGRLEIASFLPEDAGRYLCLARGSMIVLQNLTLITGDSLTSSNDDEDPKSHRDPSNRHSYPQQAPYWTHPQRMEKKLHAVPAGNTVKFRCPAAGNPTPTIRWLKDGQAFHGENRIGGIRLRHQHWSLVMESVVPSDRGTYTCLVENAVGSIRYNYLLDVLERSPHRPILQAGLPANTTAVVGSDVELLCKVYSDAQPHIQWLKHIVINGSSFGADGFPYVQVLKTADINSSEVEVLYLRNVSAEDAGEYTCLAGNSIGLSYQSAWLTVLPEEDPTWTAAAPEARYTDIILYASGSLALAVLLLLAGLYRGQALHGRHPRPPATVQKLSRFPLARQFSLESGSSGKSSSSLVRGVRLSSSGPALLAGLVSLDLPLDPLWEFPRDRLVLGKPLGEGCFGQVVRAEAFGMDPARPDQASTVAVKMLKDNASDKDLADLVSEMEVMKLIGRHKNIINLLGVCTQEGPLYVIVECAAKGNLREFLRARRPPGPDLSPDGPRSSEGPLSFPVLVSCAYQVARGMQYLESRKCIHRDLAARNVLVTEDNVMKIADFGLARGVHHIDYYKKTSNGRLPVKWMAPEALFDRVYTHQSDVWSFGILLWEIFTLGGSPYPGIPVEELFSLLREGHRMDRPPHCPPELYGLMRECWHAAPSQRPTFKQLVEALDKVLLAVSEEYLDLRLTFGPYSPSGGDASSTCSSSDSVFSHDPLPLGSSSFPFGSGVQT
Chain of FGFR3 (P22607 23-806): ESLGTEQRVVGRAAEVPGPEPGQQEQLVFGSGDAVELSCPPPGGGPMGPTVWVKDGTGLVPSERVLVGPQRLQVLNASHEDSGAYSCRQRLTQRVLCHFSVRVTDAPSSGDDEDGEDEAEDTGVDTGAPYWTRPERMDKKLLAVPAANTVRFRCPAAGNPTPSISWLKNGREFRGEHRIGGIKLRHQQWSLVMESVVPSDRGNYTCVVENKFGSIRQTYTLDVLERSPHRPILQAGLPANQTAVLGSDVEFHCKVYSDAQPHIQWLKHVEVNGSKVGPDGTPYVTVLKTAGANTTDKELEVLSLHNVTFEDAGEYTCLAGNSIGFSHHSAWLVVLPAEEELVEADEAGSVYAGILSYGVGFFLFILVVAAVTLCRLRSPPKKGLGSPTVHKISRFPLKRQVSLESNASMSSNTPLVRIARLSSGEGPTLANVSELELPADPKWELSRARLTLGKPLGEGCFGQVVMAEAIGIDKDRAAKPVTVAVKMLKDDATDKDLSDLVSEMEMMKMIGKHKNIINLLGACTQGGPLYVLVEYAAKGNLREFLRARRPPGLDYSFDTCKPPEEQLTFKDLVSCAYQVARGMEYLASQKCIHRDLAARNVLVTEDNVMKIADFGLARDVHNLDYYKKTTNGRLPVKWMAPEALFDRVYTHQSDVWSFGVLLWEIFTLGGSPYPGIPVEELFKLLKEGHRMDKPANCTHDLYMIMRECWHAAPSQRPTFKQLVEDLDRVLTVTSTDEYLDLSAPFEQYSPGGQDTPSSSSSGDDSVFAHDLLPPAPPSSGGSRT
Chain of FGFR2-OPTN fusion (P21802 431-767 limits assumed, one chain of several): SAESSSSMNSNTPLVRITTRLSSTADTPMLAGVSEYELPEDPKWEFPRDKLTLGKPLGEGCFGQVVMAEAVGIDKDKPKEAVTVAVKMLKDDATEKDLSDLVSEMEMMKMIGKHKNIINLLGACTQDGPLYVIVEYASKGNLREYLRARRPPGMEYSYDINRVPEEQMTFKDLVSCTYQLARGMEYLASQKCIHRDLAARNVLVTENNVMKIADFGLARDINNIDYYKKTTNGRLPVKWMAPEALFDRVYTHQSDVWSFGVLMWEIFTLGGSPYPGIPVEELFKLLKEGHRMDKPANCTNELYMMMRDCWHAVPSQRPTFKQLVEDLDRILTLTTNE
Chain of FGFR2-PHGDH fusion (P21802 431-767 limits assumed, one chain of several): as above

As to `CCN1CCN(c2ccc(Nc3cc(N(C)C(=O)Nc4c(Cl)c(OC)cc(OC)c4Cl)ncn3)cc2)CC1` [BGJ398, reference compound], in data set [1] (2h pretreatment then DGY-09-192 for 4h), the “Rescue of DGY-09-192 induced FGFR2 degradation by pretreatment” value is “rescued FGFR2 degradation”.
As for `COc1cc(OC)c(Cl)c(NC(=O)N(C)c2cc(Nc3ccc(N4CCN(CC(=O)NCCCCCOc5cccc6c5C(=O)N(C5CCC(=O)NC5=O)C6=O)CC4)cc3)ncn2)c1Cl` (stereo not drawn) [DGY-09-073], in [2] (read-out: FGFR2 IC50, BGJ398-IMiDs based degraders), the IC50 turned out to be 33 nM.
As to `COc1cc(OC)c(Cl)c(NC(=O)N(C)c2cc(Nc3ccc(N4CCN(CC(=O)N[C@H](C(=O)N5C[C@H](O)C[C@H]5C(=O)N[C@@H](C)c5ccc(-c6scnc6C)cc5)C(C)(C)C)CC4)cc3)ncn2)c1Cl` [DGY-09-192], the “Suppression of downstream FGFR2 signaling (phosphorylation of FRS2 or ERK)” value in data set [3] is recorded as “durably suppressed”. Besides, in data set [1] (6h dose titration), the “Concentration at which hook effect is observed” value is “above 5 µM”. For the same compound, the “Dmax of FGFR2 degradation” value in [1] (6h treatment) is 74%. In data set [1] (24h treatment at 1 µM), the “Degradation of full length FGFR2 protein” value is recorded as “most potent degradation”. Also, the “Time to significant FGFR2 degradation” value in [1] (time course) is on record as at most 4 h. Further, the “Effect on FGFR4 protein levels” value in data set [4] is “minimal effects”. Moreover, in data set [5], the “Inhibition of FGFR isoforms” value was “equally potent inhibitor for all FGFR isoforms”. In addition, the half-inhibitory concentration (IC50) in [6] is 17 nM. Besides, the IC50 in data set [7] turned out to be 40 nM. In addition, the IC50 in data set [8] is 8 nM. In addition, the Proteome-wide degradation selectivity result in [9] is “high selectivity for FGFR1 and FGFR2 with PDE6D as an off-target”. Besides, the “Dmax of FGFR1 degradation” value in data set [10] (16h) is 85%. In addition, in data set [10] (read-out: DC50 of FGFR1 degradation, 16h), the DC50 was determined as 4.35 nM. In addition, in [11], the “FGFR2-PHGDH protein levels in tumor” value is “reduction”; the “phosphorylation of downstream markers FRS2 and ERK1/2 in tumor” value is reported as “reduction”. Besides, the “Degradation of FGFR2-OPTN fusion protein” value in data set [12] was “dose-dependent degradation”. The half-maximal inhibitory concentration (IC50) in data set [2] (setting [16]) stood at 34 nM. Besides, the “Effect on FGFR3 protein levels” value in data set [13] was “minimal effects”. For the same compound, in data set [14] (ip 3 mg/kg), the AUClast amounted to 7.33 µM·h, the CL is 6.84 mL/min/kg, the peak concentration (Cmax) came out at 1490 nM and the T1/2 worked out at 4.25 h. Moreover, the time of peak concentration (Tmax) in data set [14] (ip 3 mg/kg) is 1.33 h. In data set [14] (iv 1 mg/kg), this compound came in with an AUClast of 2.94 µM·h, a CL of 5.58 mL/min/kg, a Cmax of 1600 nM and a T1/2 of 5.45 h. In addition, in data set [14] (iv 1 mg/kg), the Tmax was 0.08 h and the Vss worked out at 1.41 L/kg. Further, the “oral bioavailability” value in data set [14] (oral 10 mg/kg) is “negligible”. In [14] (po 10 mg/kg), the AUClast came to 0.07 µM·h, the CL was 1550.77 mL/min/kg, the highest level (Cmax) was 10 nM and the Fpo was found to be 0.2. In data set [14] (po 10 mg/kg), the T1/2 came to 5.10 h and the time to peak (Tmax) is on record as 1.67 h. In addition, in data set [14] (via IV and IP administration), the “clearance” value is listed as “low clearance” and the “half-life (T1/2)” value was 5 h. Moreover, the “Degradation of FGFR2-PHGDH fusion protein” value in data set [15] is reported as “dose-dependent degradation”.
With `COc1cc(OC)c(Cl)c(NC(=O)N(C)c2cc(Nc3ccc(N4CCN(CC(=O)NCCCCCSC(C)(C)C(NC(C)=O)C(=O)N5CC(O)CC5C(=O)NC(C)c5ccc(-c6scnc6C)cc5)CC4)cc3)ncn2)c1Cl` (stereo not drawn) [DGY-11-122], the half-inhibitory concentration (IC50) in data set [2] (setting [16]) turned out to be 43 nM.
Same read-out and setting: as for `COc1cc(OC)c(Cl)c(NC(=O)N(C)c2cc(Nc3ccc(N4CCN(CC(=O)NCCCCCOc5cc(-c6scnc6C)ccc5[C@H](C)NC(=O)[C@@H]5C[C@@H](O)CN5C(=O)[C@@H](NC(C)=O)C(C)(C)C)CC4)cc3)ncn2)c1Cl` [DGY-11-123], the figure is 59 nM; as for `COc1cc(OC)c(Cl)c(NC(=O)N(C)c2cc(Nc3ccc(N4CCN(CC(=O)NCCC(=O)N[C@H](C(=O)N5C[C@H](O)C[C@H]5C(=O)N[C@@H](C)c5ccc(-c6scnc6C)cc5)C(C)(C)C)CC4)cc3)ncn2)c1Cl` [NJH-05-043], 30 nM; as for `COc1cc(OC)c(Cl)c(NC(=O)N(C)c2cc(Nc3ccc(N4CCN(C(=O)NCCOCCC(=O)NC(C(=O)N5CC(O)CC5C(=O)NC(C)c5ccc(-c6scnc6C)cc5)C(C)(C)C)CC4)cc3)ncn2)c1Cl` (stereo not drawn) [NJH-05-044], 33 nM.
Still for that read-out and setting: to `COc1cc(OC)c(Cl)c(NC(=O)N(C)c2cc(Nc3ccc(N4CCN(CCCCCC(=O)N[C@H](C(=O)N5C[C@H](O)C[C@H]5C(=O)N[C@@H](C)c5ccc(-c6scnc6C)cc5)C(C)(C)C)CC4)cc3)ncn2)c1Cl` [NJH-05-123] belongs 16 nM; to `COc1cc(OC)c(Cl)c(NC(=O)N(C)c2cc(Nc3ccc(N4CCN(CCCC(=O)N[C@H](C(=O)N5C[C@H](O)C[C@H]5C(=O)N[C@@H](C)c5ccc(-c6scnc6C)cc5)C(C)(C)C)CC4)cc3)ncn2)c1Cl` [NJH-05–132], 10 nM.
On to `COc1cc(OC)c(Cl)c(NC(=O)N(C)c2cc(Nc3ccc(N4CCN(CCC(=O)N[C@H](C(=O)N5C[C@H](O)C[C@H]5C(=O)N[C@@H](C)c5ccc(-c6scnc6C)cc5)C(C)(C)C)CC4)cc3)ncn2)c1Cl` [NJH-05–166], for which, in data set [2] (setting [16]), the IC50 turned out to be 30 nM.

The values above are taken from publication PMC8324087 (Angewandte Chemie (International ed. in English), 2021).
